We go through 16 compounds from ChEMBL document CHEMBL4325875, “Computer-aided design, synthesis and biological characterization of novel inhibitors for PKMYT1” (Eur J Med Chem, 2019).

The target in assay [1] is T1, Membrane-associated tyrosine- and threonine-specific cdc2-inhibitory kinase (Homo sapiens) (UniProt Q99640).
T1 sequence (whole entry): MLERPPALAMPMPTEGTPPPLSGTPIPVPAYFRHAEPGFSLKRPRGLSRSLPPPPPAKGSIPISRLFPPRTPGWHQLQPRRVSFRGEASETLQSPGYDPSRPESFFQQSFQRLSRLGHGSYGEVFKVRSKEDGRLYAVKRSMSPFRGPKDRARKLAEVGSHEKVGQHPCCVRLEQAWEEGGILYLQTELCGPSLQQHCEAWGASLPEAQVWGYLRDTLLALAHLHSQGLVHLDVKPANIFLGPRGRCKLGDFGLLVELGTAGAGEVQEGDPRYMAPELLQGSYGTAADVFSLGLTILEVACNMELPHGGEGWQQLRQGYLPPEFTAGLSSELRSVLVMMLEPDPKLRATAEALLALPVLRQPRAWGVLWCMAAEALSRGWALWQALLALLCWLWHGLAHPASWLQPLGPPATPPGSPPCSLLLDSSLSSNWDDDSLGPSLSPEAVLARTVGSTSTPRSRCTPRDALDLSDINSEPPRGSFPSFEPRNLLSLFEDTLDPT
The assay is described as follows: Displacement of (6-FAM)KI(pY)VV from PKMYT1 kinase domain (unknown origin) at 20 uM by fluorescence polarization binding assay relative to control. The procedure, abridged: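 PKMYT1 kinase domain (recombinantly expressed and purified) used in a fluorescence anisotropy binding assay with a fluorescently labelled ATP-competitive tracer. Each compound screened at 20 μM in triplicate. Dasatinib 10 μM served as inhibitory control and 1% DMSO as vehicle control. Compounds giving >60% tracer displacement were retested at 20 and 5 μM in triplicate.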

Assay [2] addresses T2, Membrane-associated tyrosine- and threonine-specific cdc2-inhibitory kinase (Homo sapiens, UniProt Q99640).
T2 sequence (Q99640 whole entry): T1 sequence (whole entry)
The assay is described as follows: […] from PKMYT1 kinase domain (unknown origin) by fluorescence polarization binding assay.

The target in assay [3] is T2, Membrane-associated tyrosine- and threonine-specific cdc2-inhibitory kinase. The assay is described as follows: Displacement of (6-FAM)KI(pY)VV from full length PKMYT1 (unknown origin) by fluorescence polarization immuno assay. The procedure, abridged:
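Full-length PKMYT1, expressed and purified, was tested in the fluorescence polarization-based activity assay (FPIA) to give IC50 and Ki. Controls were 10 μM dasatinib and 1% DMSO. Anisotropy r was calculated, and Δr was taken as the difference between the PKMYT1 reaction and the reaction without PKMYT1. Data are given as means ± SEM.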
Background: Polarisation of emitted light reports the rotation of a fluorescent probe.

By inhibition is commonly meant the percentage by which the read-out fell short of the control. Higher therefore signals a strong effect. By IC50 is commonly meant the concentration that inhibits the measured activity by half. On to `Oc1cccc(Nc2nc(Nc3ccc(N4CCOCC4)cc3)ncc2Cl)c1`, for which, in assay [1], the inhibition worked out at 75%. Also, the IC50 in assay [2] was 6030 nM; in assay [3], 617 nM.

`Cc1cnc(Nc2ccc(N3CCOCC3)cc2)nc1Nc1cccc(O)c1` returned an inhibition in assay [1] below 10%.

`COc1ccc(Nc2nc(Nc3ccc(N4CCOCC4)cc3)ncc2OC)cc1O` displayed an inhibition in assay [1] of 39.7%.

Consider `COc1ccc(Nc2nc(Nc3ccc(N4CCOCC4)cc3)ncc2Br)cc1O`, for which the inhibition in assay [1] was 27%.

Turning to `Cc1ccc(Nc2nc(Nc3ccc(N4CCOCC4)cc3)ncc2Br)cc1O`, the inhibition in assay [1] is 26.7%.

In assay [1], `Cc1cnc(Nc2ccc(N3CCOCC3)cc2)nc1Nc1cc(O)ccc1Cl` came in with an inhibition below 10%.

`CSc1cnc(Nc2ccc(N3CCOCC3)cc2)nc1Nc1cccc(O)c1`: the inhibition in assay [1] was 100%. The IC50 in assay [2] was 6030 nM; in assay [3], 1550 nM.

Compound `CNC(=O)c1ccccc1Nc1nc(Nc2ccc(N3CCOCC3)cc2)ncc1OC` gave an inhibition in assay [1] of 100%. Besides, the IC50 is 6310 nM in assay [2] and 955 nM in assay [3].

With `Oc1cccc(Nc2nc(Nc3ccc(N4CCOCC4)cc3)ncc2Br)c1`, the inhibition in assay [1] is 21.1%.

In assay [1], `Oc1cccc(Nc2nc(Nc3ccc(N4CCOCC4)cc3)nc3c2SCC3)c1` showed an inhibition below 10%.

In assay [1], `COc1cnc(Nc2ccc(N3CCOCC3)cc2)nc1Nc1cccc(O)c1` registered an inhibition of 74.8%.

For the compound `Cc1ccc(Nc2nc(Nc3ccc(N4CCOCC4)cc3)ncc2OCc2ccccc2)cc1O`, in assay [1], the inhibition was below 10%.

In the case of `Oc1ccc(Cl)c(Nc2nc(Nc3ccc(N4CCOCC4)cc3)ncc2Cl)c1`, the inhibition in assay [1] is below 10%.

As a reminder, the Ki is the equilibrium dissociation constant of an inhibitor or competing ligand from its target. Read a high Ki as a looser hold on the target. In assay [2], `Cc1cc(Nc2ncc3cc(-c4c(Cl)cccc4Cl)c(=O)n(C)c3n2)ccc1F` yielded a Ki of 1350 nM.

As for `CSc1cnc(Nc2ccc(N3CCOCC3)cc2)nc1Nc1cc(C)ccc1Cl`, the inhibition in assay [1] is 13%.

Turning to `COc1cnc(Nc2ccc(N3CCOCC3)cc2)nc1Nc1ccc(C)c(O)c1`, the inhibition in assay [1] came to 100%. The IC50 was 9330 nM in assay [2] and 309 nM in assay [3].
